According to ChEMBL document CHEMBL2034893, “Selective inhibition of human type-5 17β-hydroxysteroid dehydrogenase (AKR1C3) by baccharin, a component of Brazilian propolis” (J Nat Prod, 2012):
Blank lines part the entries; values can stand above or below the compound they belong to. Active and inactive are the calls of the source. No cut-off for these calls is given here.

Experiments:
[1] = molecular target: Aldo-keto reductase family 1 member C2 (Homo sapiens, UniProt P52895); experiment: Inhibition of human recombinant AKR1C2 expressed in Escherichia coli using S-tetralol as substrate by fluorometry
Aldo-keto reductase family 1 member C2, sequence (P52895 whole entry): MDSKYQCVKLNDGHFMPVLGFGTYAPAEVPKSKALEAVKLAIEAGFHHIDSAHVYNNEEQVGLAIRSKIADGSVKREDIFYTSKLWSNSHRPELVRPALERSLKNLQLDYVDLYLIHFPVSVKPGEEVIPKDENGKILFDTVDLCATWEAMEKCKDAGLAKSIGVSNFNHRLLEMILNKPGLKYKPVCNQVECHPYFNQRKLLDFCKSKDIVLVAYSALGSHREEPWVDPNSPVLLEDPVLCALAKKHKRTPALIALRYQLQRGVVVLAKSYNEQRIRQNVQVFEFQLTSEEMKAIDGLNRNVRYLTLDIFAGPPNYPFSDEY

[2] = molecular target: Aldo-keto reductase family 1 member C4 (Homo sapiens, UniProt P17516); experiment: Inhibition of human recombinant GST-tagged AKR1C4 expressed in Escherichia coli using S-tetralol as substrate by fluorometry
Aldo-keto reductase family 1 member C4, sequence (P17516 whole entry): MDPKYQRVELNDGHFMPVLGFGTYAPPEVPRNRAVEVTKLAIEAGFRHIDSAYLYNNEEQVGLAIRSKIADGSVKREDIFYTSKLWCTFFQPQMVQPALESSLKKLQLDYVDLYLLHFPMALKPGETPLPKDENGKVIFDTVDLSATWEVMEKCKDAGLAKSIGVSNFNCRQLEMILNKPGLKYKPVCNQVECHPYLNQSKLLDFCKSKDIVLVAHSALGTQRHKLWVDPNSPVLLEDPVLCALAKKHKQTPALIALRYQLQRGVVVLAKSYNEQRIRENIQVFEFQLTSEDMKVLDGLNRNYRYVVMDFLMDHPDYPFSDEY
How it was run: (§1)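 Purified recombinant enzyme was assayed at 25 °C in 0.1 M potassium phosphate, pH 7.4, with 0.25 mM NADP+ and S-tetralol (0.1 mM for AKR1C1, 1 mM for AKR1C4). The rate of NADPH fluorescence increase was read at ex 340/em 455 nm. IC50 is the mean ± SD of at least three determinations.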

[3] = molecular target: T1, Aldo-keto reductase family 1 member C1 (Homo sapiens, UniProt Q04828); experiment: Inhibition of human recombinant GST-tagged AKR1C1 expressed in Escherichia coli using S-tetralol as substrate by fluorometry; how it was run: as §1
T1 sequence (Q04828 whole entry): as the sequence (P52895 whole entry) above, with V38T, H47R, V54L, S87C, M151V, H170R, L172Q counted along it

[4] = molecular target: T2, Aldo-keto reductase family 1 member C3 (Homo sapiens, UniProt P42330); experiment: Inhibition of human recombinant AKR1C3 expressed in Escherichia coli JM109 cells using S-tetralol as substrate at 100 uM by fluorometry
T2 sequence (P42330 whole entry): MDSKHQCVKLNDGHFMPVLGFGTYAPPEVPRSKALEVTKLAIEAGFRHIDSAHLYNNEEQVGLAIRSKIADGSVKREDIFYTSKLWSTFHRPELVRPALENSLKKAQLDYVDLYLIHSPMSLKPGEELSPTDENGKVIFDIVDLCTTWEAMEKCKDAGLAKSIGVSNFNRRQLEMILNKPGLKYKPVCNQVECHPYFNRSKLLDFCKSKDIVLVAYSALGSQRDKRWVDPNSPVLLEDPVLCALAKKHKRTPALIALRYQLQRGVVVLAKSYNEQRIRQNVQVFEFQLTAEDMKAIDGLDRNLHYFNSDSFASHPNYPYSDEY

[5] = molecular target: T1, Aldo-keto reductase family 1 member C1; experiment: Inhibition of AKR1C1-mediated progesterone reduction in human A549 cells at 0.2 to 5 uM incubated for 2 hrs prior to substrate addition measured after 6 hrs by LC/MS analysis; format: cell-based
How it was run: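 A549 cells were grown in DMEM with 10% FBS at 37 °C under 5% CO2. They were pretreated 2 h with inhibitor in serum-free medium, then given 30 μM progesterone for 6 h. Medium steroids were extracted twice with ethyl acetate. Progesterone and 20α-hydroxyprogesterone were quantified by LC/MS (chiral column, total-ion monitoring). Percent inhibition of reduction is the mean of two independent experiments.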

[6] = molecular target: T2, Aldo-keto reductase family 1 member C3; experiment: Noncompetitive inhibition of human recombinant AKR1C3 expressed in Escherichia coli JM109 cells using S-tetralol as substrate by fluorometry in presence of NADP+
[7] = molecular target: T2, Aldo-keto reductase family 1 member C3; experiment: Inhibition of human recombinant AKR1C3 expressed in Escherichia coli JM109 cells using S-tetralol as substrate by fluorometry
[8] = molecular target: T2, Aldo-keto reductase family 1 member C3; experiment: Competitive inhibition of human recombinant AKR1C3 expressed in Escherichia coli JM109 cells using S-tetralol as substrate by fluorometry
How it was run: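 Recombinant enzymes (wild-type or mutant) were expressed in E. coli JM109 and purified to homogeneity. Activity was NADP+-linked S-tetralol oxidation at 25 °C in 0.1 M potassium phosphate, pH 7.4, with saturating 0.25 mM NADP+ and five S-tetralol levels (0.33−2 mM). NADPH fluorescence was read at ex 340/em 455 nm. Ki is the mean ± SD of at least three determinations.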

PC-3 [9] = experiment: Growth inhibition of human PC3 cells overexpressing AKR1C3 at 50 uM after 72 hrs by MTT assay relative to untreated control; format: functional; conditions: PC-3, 72 h, read-out: GI
PC-3 [10] = experiment: Growth inhibition of human PC3 cells at 50 uM after 72 hrs by MTT assay relative to untreated control; format: functional; conditions: PC-3, 72 h, read-out: GI
[11] = molecular target: T2, Aldo-keto reductase family 1 member C3; experiment: Inhibition of human AKR1C3 using S-(+)-1,2,3,4-tetrahydro-1-naphthol as substrate
How it was run: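 Recombinant human AKR1C3, purified to homogeneity. NADP+-linked S-tetralol oxidation at 25 °C in 0.1 M potassium phosphate pH 7.4 with 0.25 mM NADP+ and 1 mM S-tetralol. Rate followed by NADPH fluorescence (excitation 340 nm, emission 455 nm). IC50 given as mean ± SD of at least three determinations.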

SMILES: COc1ccc2c(c1)c(CC(=O)O)c(C)n2C(=O)c1ccc(Cl)cc1 [INDOMETHACIN]
IC50 [1]: 75 µM
IC50 [2]: 54 µM
IC50 [3]: 130 µM

SMILES: O=C(O)/C=C/c1ccc(O)cc1
inhibition [4]: 22%

SMILES: O=C(O)c1cc(-c2ccccc2)cc(Br)c1O
inhibition [5]: Active

SMILES: CC(C)=CCc1cc(/C=C/C(=O)O)cc(CC=C(C)C)c1O [ARTEPILLIN]
Ki [6]: 0.68 µM
IC50 [7]: 1 µM
Ki [8]: 0.68 µM

SMILES: CC(C)=CCc1cc(/C=C/C(=O)O)ccc1OC(=O)CCc1ccccc1 [BACCHARIN]
inhibition of growth at 50 µM (PC-3 [9]): 43%
inhibition of growth at 50 µM (PC-3 [10]): 35%

SMILES: Cc1c(Cl)cccc1Nc1ccccc1C(=O)O [TOLFENAMIC ACID]
Ki [11]: 0.008 µM

Other lines, results leading:

inhibition [4]: 36%
SMILES: O=C(O)/C=C/c1ccc(O)c(O)c1

IC50 [1]: 6 µM
IC50 [7]: 1.7 µM
IC50 [2]: 2.3 µM
IC50 [3]: 13 µM
SMILES: O=C(/C=C/c1ccc(O)c(O)c1)OCCc1ccccc1 [CAFFEIC ACID PHENETHYL ESTER]
